Source: ChEMBL document CHEMBL1139610, “Design, synthesis, and biological evaluation of novel 4-hydro-quinoline-3-carboxamide derivatives as an immunomodulator” (2005)

Experiments:
Assay type in all cases: functional
[1] = In vitro percent inhibition of ConA induced T-cell proliferation at the dose 1 ug/mL
How it was run: (§1)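 Spleen cells sieved to single-cell suspension, red cells lysed with 0.16 M NH4Cl-Tris, washed, in RPMI-1640 + 10% FBS; seeded at 2.5×10^6/mL, stimulated with ConA 0.5 µg/mL, drug final 1, 10 or 100 µg/mL, triplicates; 72 h at 37 °C, [3H]thymidine 0.5 µCi for final 16 h; cpm counted; %inhibition = (control − drug)/control.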

[2] = In vitro percent inhibition of ConA induced T-cell proliferation at the dose 10 ug/mL; how it was run: as §1
[3] = In vitro percent inhibition of ConA induced T-cell proliferation at the dose 100 ug/mL; how it was run: as §1
[4] = molecular target: T1, Tumor necrosis factor (Mus musculus) (UniProt P06804); test: In vitro percent inhibition of tumor necrosis factor, alpha secreted by macrophage at the dose 1 ug/mL
T1 sequence (whole entry): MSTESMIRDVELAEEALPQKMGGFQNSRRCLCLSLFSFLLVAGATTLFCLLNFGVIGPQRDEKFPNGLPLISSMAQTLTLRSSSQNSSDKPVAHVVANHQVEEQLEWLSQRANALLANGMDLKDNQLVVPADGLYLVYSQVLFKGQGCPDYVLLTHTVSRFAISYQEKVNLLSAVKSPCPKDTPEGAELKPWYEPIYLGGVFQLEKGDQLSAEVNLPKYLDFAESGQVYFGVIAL
How it was run: (§2)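 RAW264.7 macrophages in RPMI 1640 with 10% FCS, 2 mM glutamine, gentamycin; seeded 2×10^5/mL, grown ~3 days to confluence at 37 °C, 5% CO2; LPS 10 µg/mL plus drug at final 1, 10 or 100 µg/mL for 24 h; supernatant TNF-α by ELISA; %inhibition = (control mean − drug mean)/control mean.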

[5] = molecular target: T1, Tumor necrosis factor (Mus musculus); test: In vitro percent inhibition of tumor necrosis factor, alpha secreted by macrophage at the dose 10 ug/mL; how it was run: as §2
[6] = In vitro percent inhibition of LPS induced B-cell proliferation at the dose 1 ug/mL
How it was run: (§3)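 Splenocyte single-cell suspension (red cells lysed, 0.16 M NH4Cl-Tris), RPMI-1640 + 10% FBS, 2.5×10^6/mL; LPS 10 µg/mL stimulation with drug at final 1, 10 or 100 µg/mL, triplicate wells; cultured 72 h, 37 °C, [3H]thymidine pulse 0.5 µCi last 16 h, β-counting; %inhibition = (control mean − drug mean)/control mean.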

[7] = In vitro percent inhibition of LPS induced B-cell proliferation at the dose 10 ug/mL; how it was run: as §3
[8] = In vitro percent inhibition of LPS induced B-cell proliferation at the dose 100 ug/mL; how it was run: as §3
[9] = molecular target: T1, Tumor necrosis factor (Mus musculus); test: In vitro percent inhibition of tumor necrosis factor, alpha secreted by macrophage at the dose 100 ug/mL; how it was run: as §2

Compound	inhibition at 1 µg/mL [1]	inhibition at 10 µg/mL [2]	inhibition at 100 µg/mL [3]	inhibition [4]	inhibition [5]	inhibition at 1 µg/mL [6]	inhibition at 10 µg/mL [7]	inhibition at 100 µg/mL [8]	inhibition [9]
CN(C)CCNC(=O)c1cnc2cc(Cl)ccc2c1O	14%	33.7%	99.9%	–	–	–	–	–	–
O=C(O)c1ccc2ncc(C(=O)Nc3ccccc3)c(O)c2c1	71.3%	57.5%	39.8%	15.2%	15.5%	82.5%	80.6%	48.5%	–
CSc1ccc2c(O)c(C(=O)N(C)c3ccccc3)cnc2c1	26.2%	11.8%	76%	14.6%	22.2%	31.1%	17%	83.5%	52.7%
COc1ccc2c(O)c(C(=O)NCC(C)(C)CN(C)C)cnc2c1	32.6%	29.4%	98.5%	–	–	48.8%	72.3%	91.6%	–
COc1ccc2c(O)c(C(=O)N(C)c3ccccc3)cnc2c1	36.5%	29.3%	53.7%	12.1%	35.7%	41.3%	24.9%	57.5%	35.7%
CN(C(=O)c1cnc2ccccc2c1O)c1ccccc1	-7.55%	24.9%	-9.33%	7.59%	–	17.7%	8.46%	32.4%	-1.33%
Cc1cc(C)c2ncc(C(=O)N(C)c3ccccc3)c(O)c2c1	1.84%	12.9%	47.1%	–	–	–	–	–	–
CN(C)CC(C)(C)CNC(=O)c1cnc2cc(F)ccc2c1O	20.8%	37.2%	96.3%	–	–	–	–	–	–
Cc1cc(C)c2ncc(C(=O)NCCN(C)C)c(O)c2c1	0.95%	38.5%	99.6%	–	–	–	–	–	–
CSc1ccc2c(c1)c(O)c(C(=O)N(C)c1ccccc1)c(=O)n2C	52%	75.3%	79.6%	14.7%	11.2%	13.6%	30.3%	37.8%	29.7%
COc1ccc2c(O)c(C(=O)NCCN(C)C)cnc2c1	-40.7%	-15.3%	92.8%	–	–	–	–	–	–
CSc1ccc2c(O)c(C(=O)NCCN(C)C)cnc2c1	30.3%	38.5%	100%	–	–	–	–	–	–
CN(C)CCNC(=O)c1cnc2ccccc2c1O	-14.4%	-6.94%	73.6%	–	–	–	–	–	–
O=C(O)c1ccc(NC(=O)c2cnc3ccccc3c2O)cc1	28.6%	38.8%	-20.9%	31.2%	5.61%	-1.94%	4.33%	28%	27.5%
CCN(C(=O)c1cnc2c(C)cc(C)cc2c1O)c1ccccc1	31.9%	35.5%	64.2%	46.3%	29.7%	4.49%	36%	87.5%	47.6%
CN(C)CC(C)(C)CNC(=O)c1cnc2ccc(F)cc2c1O	-30.7%	32.9%	87.4%	–	–	21.3%	17.8%	70.5%	–
CN(C(=O)c1cnc2cc(F)ccc2c1O)c1ccccc1	-46.8%	-21.5%	17.1%	–	–	4%	12.5%	-127%	–
CN(C(=O)c1c(O)c2ccccc2n(C)c1=O)c1ccccc1 [ROQUINIMEX]	58.1%	70.6%	78.5%	9.95%	18.2%	0%	24.6%	62.7%	27.3%

Compound	inhibition at 1 µg/mL [1]	inhibition at 10 µg/mL [2]	inhibition at 100 µg/mL [3]	inhibition [4]	inhibition [5]	inhibition at 1 µg/mL [6]	inhibition at 10 µg/mL [7]	inhibition at 100 µg/mL [8]	inhibition [9]
CN(C(=O)c1cnc2cc(C(F)(F)F)ccc2c1O)c1ccccc1	54.7%	4.11%	93.6%	–	-5.45%	39.8%	6.41%	64.9%	-3.57%
O=C(NCCO)c1cnc2cc(Cl)ccc2c1O	42.5%	49.8%	93.8%	–	6.06%	21.3%	29.1%	53.3%	77.7%
CN(C)CCNC(=O)c1cnc2cc(F)ccc2c1O	-24.6%	-9%	87.2%	–	–	–	–	–	–
O=C(Nc1ccc(N(CCO)CCO)cc1)c1cnc2ccccc2c1O	45.8%	61%	99.1%	1.82%	12.1%	38%	75.8%	88.5%	30.4%
CSc1cccc2c(O)c(C(=O)N(C)c3ccccc3)cnc12	11.4%	52.4%	81.7%	2.08%	–	-2.46%	36.5%	71.7%	-9.52%
O=C(Nc1ccccc1)c1cnc2cc(Cl)ccc2c1O	16.7%	32.6%	22.3%	10.5%	10.4%	-2.65%	12.3%	27.1%	23.1%
CN(C(=O)c1cnc2cc(Cl)ccc2c1O)c1ccccc1	-24.7%	-27.6%	41.2%	18.6%	5.61%	-4.33%	-26.7%	14.1%	25.6%
CCCN(CCC)C(=O)c1cnc2cc(Cl)ccc2c1O	42.1%	49.5%	51.2%	14.7%	18.4%	-3.57%	18.1%	12.6%	-4.03%
Cc1ccc2ncc(C(=O)NCCN(C)C)c(O)c2c1	-27.5%	-11.2%	94.9%	–	–	–	–	–	–
O=C(O)c1ccc2ncc(C(=O)Nc3cccc(Cl)c3)c(O)c2c1	87.6%	84.8%	73.4%	–	–	78.5%	94.3%	94.7%	–
CN(C)CCNC(=O)c1cnc2ccc([N+](=O)[O-])cc2c1O	41.5%	53.2%	99.9%	–	–	–	–	–	–
Cc1ccc2ncc(C(=O)N(C)c3ccccc3)c(O)c2c1	-59.3%	-20%	-1.7%	–	–	–	–	–	–
CSc1ccc2ncc(C(=O)NCCN(C)C)c(O)c2c1	-182%	-42.6%	98.2%	–	–	-4.33%	-9.69%	87.7%	–
CSc1cccc2c(O)c(C(=O)NCCN(C)C)cnc12	32%	69.1%	99.9%	–	–	–	–	–	–
CSc1ccc2ncc(C(=O)N(C)c3ccccc3)c(O)c2c1	–	-155%	96.3%	–	–	-47%	-144%	65.6%	–
O=C(O)c1ccc(NC(=O)c2cnc3ccc(Cl)cc3c2O)cc1	12.7%	61.5%	98.9%	0.78%	32.1%	17.8%	52.9%	87%	-5.35%
CN(C)CCNC(=O)c1cnc2ccc(Br)cc2c1O	-19.6%	31.6%	99.7%	–	–	–	–	–	–
